A selection: hits, their analogues and other compounds. The true share with any hit is near 2.9%.
Kir21 inh: inhibitors of mouse Kir2.1 inward-rectifier potassium channel | 310,000 compounds, 0.85% hits | B-score at 10 µM | HEK293-Kir2.1, FluxOR thallium flux fluorescence; stronger effect = lower value;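 active means fluorescence ratio B-score at or below minus 3 SD of library scores, with starting-brightness B-score within 2 SD, cut at about -4.2 in these data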;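 further: channel flux triggered by added potassium and thallium sulfate stimulus; B-score of peak minus minimum fluorescence over baseline after thallium stimulus; more negative B-score means stronger Kir2.1 block with less thallium influx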
Target sequence (P35561 whole entry, looked up): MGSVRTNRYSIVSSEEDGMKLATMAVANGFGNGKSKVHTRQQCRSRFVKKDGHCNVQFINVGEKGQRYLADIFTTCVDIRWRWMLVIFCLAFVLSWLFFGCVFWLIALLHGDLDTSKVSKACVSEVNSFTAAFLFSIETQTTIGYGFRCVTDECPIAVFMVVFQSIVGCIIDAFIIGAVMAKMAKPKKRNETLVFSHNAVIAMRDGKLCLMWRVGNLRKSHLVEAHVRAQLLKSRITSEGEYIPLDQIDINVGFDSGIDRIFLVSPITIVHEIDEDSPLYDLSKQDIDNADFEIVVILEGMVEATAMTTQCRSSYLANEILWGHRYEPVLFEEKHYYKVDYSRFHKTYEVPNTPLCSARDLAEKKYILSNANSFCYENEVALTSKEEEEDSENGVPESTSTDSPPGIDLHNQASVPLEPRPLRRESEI
TRPC6 activator: mouse TRPC6 channel activators, primary screen, cell-based, HEK293, membrane potential dye; HEK293-TRPC6 membrane potential dye fluorescence; stronger effect = higher value; B-score at 10 µM; AID 2550, 2010; Short transient receptor potential channel 6 (Mus musculus), Q61143; 310,000 compounds, 0.13% hits;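 active means B-score of the integrated fluorescence ratio above library mean plus 3 SD, and starting fluorescence ratio within library mean plus 5 SD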;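 further: higher score means more depolarization so channel activation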
TRPC4 block: inhibitors of mouse TRPC4 channel, primary screen, Fluo4 calcium, HEK293 TRPC4beta/mu-opioid cells | B-score at 10 µM | 300,000 compounds, 0.39% hits | DAMGO-evoked Fluo4 calcium flux; stronger effect = lower value | AID 2247, 2010;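 active means B-score over 3 SD under the library average, no early fluorescence shift, positive overall ratio signal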
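material = TRPC4beta/mu-opioid receptor HEK293 cell line | probe or stimulus = sequential submaximal and maximal DAMGO stimulation | compound dosing = one concentration per compound | measured by = Fluo4 Ca2+ flux fluorescence | evaluation = integrated fluorescence ratio relative to baseline, converted to per-well B score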
TRPC6 inhibitor: mouse TRPC6 channel inhibitors, primary screen, cell-based, HEK293, membrane potential dye | Short transient receptor potential channel 6 (Mus musculus), Q61143 | ACh-evoked depolarization; stronger effect = lower value | B-score at 10 µM | 310,000 compounds, 1.1% hits | AID 2553, 2010;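 active means B-score under library mean minus 3 SD, initial fluorescence not abnormally high, positive integrated signal ratio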;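 further: B-score derived from integrated fluorescence ratio over the kinetic read; more negative B-score means stronger inhibition of depolarization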
TRPC4 PAM: positive allosteric modulators of TRPC4, primary screen, cell-based, mouse TRPC4beta, HEK293 mu-opioid, Fluo-4 calcium. DAMGO EC20, Fluo-4 Ca2+ flux; stronger effect = higher value. B-score at 10 µM. Short transient receptor potential channel 4 (Mus musculus), Q9QUQ5. 310,000 compounds, 0.42% hits;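 active means B-score of calcium response area above 5 SD of library B-scores, with initial fluorescence ratio within 5 SD of library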;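 further: B-score of integrated fluorescence ratio over time as area under calcium response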
TRPC4 act: activators of mouse TRPC4 channel, primary screen, Fluo4 calcium, HEK293 TRPC4beta/mu-opioid cells; Fluo4 calcium fluorescence; stronger effect = higher value; B-score at 10 µM; AID 2237, 2010; Short transient receptor potential channel 4 (Mus musculus), Q9QUQ5; 310,000 compounds, 0.49% hits;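 active means B-score above 5 SD of library B-scores, and initial fluorescence ratio not above library mean plus 5 SD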;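 further: positive B-score marks a calcium rise read as TRPC4 activation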
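system = HEK293 cells stably co-expressing mouse TRPC4beta and mu-opioid receptor | schedule = Fluo4 dye loading 45 min at room temperature, 110 s recording | measure = B-scored integrated calcium fluorescence ratio | signal = Fluo4 calcium-sensitive dye fluorescence, kinetic, 1 Hz baseline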
TRPC4 spec 2: mouse TRPC4 off-target activity of TRPC6 inhibitors, second screen | inhibition, % at 10 µM | 920 compounds, 42% hits | shares compounds with TRPC6 inhibitor | AID 2776 | HEK293 TRPC4/MOR, membrane potential dye fluorescence; channel activated by saturating DAMGO dose;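 active means compounds whose fluorescence signal differed from control wells by over 3 SD, either direction, in both duplicate plates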
TRPC4 spec: mouse TRPC4 modulation by TRPC6 hits, confirmation, selectivity assay for TRPC6 inhibitor project, cell-based, HEK293 TRPC4/mu-opioid, membrane potential dye; shares compounds with TRPC6 inhibitor; 920 compounds, 61% hits; membrane potential fluorescence; activity change, negative = inhibition, % at 10 µM;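 active means rise or fall in signal beyond 3 SD of buffer-only wells in both replicate plates, either sign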;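 further: integrated kinetic ratio of fluorescence range over baseline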
HEK293 MPD ctr 2-1: nonspecific membrane potential effects, parental HEK293, confirmation, counter-screen for TRPC6 inhibitor project, cell-based, second counter screen; shares compounds with TRPC6 inhibitor; signal change vs control, % at 10 µM; 920 compounds, 31% hits; parental HEK293 membrane potential dye fluorescence; maximal acetylcholine challenge after compound addition;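 active means membrane potential signal moving either way by over 3 SD of the maximum-effect control, in both duplicate plates, meaning non-specific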
HEK293 MPD ctr-1: membrane potential modulation in parental HEK293, confirmation, counter-screen for TRPC6 inhibitor project, cell-based; shares compounds with TRPC6 inhibitor; parental HEK293 membrane potential dye fluorescence; 920 compounds, 60% hits; membrane potential signal change, % at 10 µM;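 active means membrane potential signal shifting up or down by more than 3 SD of buffer-only wells, on both duplicate plates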
HEK293 MPD ctr-2: parental HEK293 membrane potential modulation, confirmation, counter-screen for TRPC6 modulator project, cell-based | membrane potential dye fluorescence | 2,400 compounds, 51% hits | shares compounds with TRPC6 inhibitor | AID 488924, 2010 | membrane potential signal change, % at 10 µM;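 active means membrane potential signal moves up or down beyond 5 SD from buffer-only wells, on both duplicate plates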
HEK293 MPD ctr 2-2: second counter-screen for TRPC6 modulators: effect in parental HEK293 cells; 2,400 compounds, 14% hits; inhibition, % at 10 µM; membrane potential dye fluorescence; after compound, maximal acetylcholine stimulation; shares compounds with TRPC6 inhibitor;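 active means membrane potential signal drops by more than 5 SD from the mean control signal, in both duplicate plates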;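 further: plate controls were acetylcholine ECmax control wells for no effect and buffer only wells for full effect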
TRPC4/MOR mod: TRPC4 modulation by TRPC6 hit compounds, confirmation, selectivity assay for TRPC6 modulator project, cell-based, HEK293 TRPC4/mu-opioid, membrane potential dye, mouse; percent change from control (negative = decrease, positive = increase), % at 10 µM; 2,400 compounds, 69% hits; AID 488927, 2010; membrane potential fluorescence; shares compounds with TRPC6 inhibitor;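 active means membrane potential signal moved up or down beyond 5 SD of buffer control wells, in both duplicate plates, actives on both sides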;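 further: plate controls were assay buffer wells for no effect and DAMGO maximal-effect wells for full effect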
TRPC4 ctr inh 2: mouse TRPC4 off-target activity of TRPC6 modulators, second screen; shares compounds with TRPC6 inhibitor; HEK293 TRPC4/mu-opioid, membrane potential dye fluorescence; stimulated with maximal-effect DAMGO; inhibition, % at 10 µM; 2,400 compounds, 55% hits;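 active means drop in membrane potential signal beyond 5 SD of the control wells in both duplicate plates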;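 further: TRPC4 counter screen for TRPC6 hits run under conditions tuned for TRPC6 not TRPC4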
TRPC6 block conf: mouse TRPC6 channel inhibitors, confirmation, HEK293 cells, membrane potential dye, duplicate; ACh-evoked depolarization; inhibition, % at 10 µM; 3,300 compounds, 43% hits; shares compounds with TRPC6 inhibitor;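 active means fluorescence ratio falls more than 5 SD below the full-stimulation control mean, in both duplicate runs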;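 further: integrated fluorescence ratio of peak minus minimum over baseline after agonist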
TRPC6 act conf: mouse TRPC6 channel activators, confirmation, HEK293 cells, membrane potential dye, duplicate | activation, % at 10 µM | 2,800 compounds, 11% hits | HEK293-TRPC6 membrane potential dye fluorescence, FDSS | shares compounds with TRPC6 inhibitor;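 active means ratio signal rise beyond 5 SD above unstimulated control wells' mean, seen in both duplicate runs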;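 further: plate controls were buffer EC0 wells for no effect and acetylcholine ECmax response for full effect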
Starred values were filed as active, the others as inactive.

For COc1ccccc1CNC(=O)N1CCN(S(=O)(=O)c2ccc(C)cc2)CC1 the results were Kir21 inh 1.4, TRPC6 activator inactive, TRPC4 block inactive, TRPC6 inhibitor inactive, TRPC4 PAM inactive and TRPC4 act inactive.
For COc1ccc2nc(C)cc(Nc3ccc(C)cc3)c2c1 the results were Kir21 inh -3.4, TRPC6 activator inactive, TRPC4 block -7*, TRPC6 inhibitor -6.6*, TRPC4 PAM inactive, TRPC4 act inactive, TRPC4 spec 2 42%*, TRPC4 spec -26%*, HEK293 MPD ctr 2-1 inactive, HEK293 MPD ctr-1 -272%*, TRPC6 block conf 68%* and TRPC6 act conf inactive.
`C(=N\n1cnnc1)/c1ccc2ncccc2c1` gave Kir21 inh 1.7, TRPC6 activator inactive, TRPC4 block inactive, TRPC6 inhibitor -7.7*, TRPC4 PAM inactive, TRPC4 act inactive, HEK293 MPD ctr-2 -280%*, HEK293 MPD ctr 2-2 inactive, TRPC4/MOR mod -37%*, TRPC4 ctr inh 2 50%*, TRPC6 block conf inactive and TRPC6 act conf inactive.
Screening Cn1c(=Nc2ccc(N3CCOCC3)cc2)ccc2ccccc21 returned Kir21 inh 0.76, TRPC6 activator inactive, TRPC4 block inactive, TRPC6 inhibitor -6*, TRPC4 PAM inactive, TRPC4 act inactive, HEK293 MPD ctr-2 -76%*, HEK293 MPD ctr 2-2 inactive, TRPC4/MOR mod -16%*, TRPC4 ctr inh 2 inactive, TRPC6 block conf 41%* and TRPC6 act conf inactive.
CCN(C(=O)CSc1nnc(-c2c[nH]c3ccccc23)o1)C1CCS(=O)(=O)C1 (stereo unspecified) was read as Kir21 inh 1.1, TRPC6 activator inactive, TRPC4 block inactive, TRPC6 inhibitor inactive, TRPC4 PAM inactive and TRPC4 act inactive.

Source: PubChem BioAssay (Johns Hopkins Ion Channel Center)
